The values that follow come from ChEMBL document CHEMBL1255538, “Synthesis and molecular docking study of novel coumarin derivatives containing 4,5-dihydropyrazole moiety as potential antitumor agents” (Bioorg Med Chem Lett, 2010).

Values after ≈ are worked out from the molar mass of the structure shown.

For assay [1], the system named is PC-3. Description: Cytotoxicity against human PC3 cells after 48 hrs by MTT assay. It is filed as functional, cell-based. An outline of the steps: (§1)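 Tumour cells grown to log phase in RPMI 1640 with 10% FBS, seeded at 3 × 10⁴ cells/mL, preincubated 24 h at 37 °C, 5% CO₂. Test samples at pre-set concentrations were added to 6 wells, with 5-fluorouracil as positive reference, for 48 h. MTT was then added for 4 h, formazan was dissolved in DMSO and absorbance read at 570 nm. IC50 from three experiments in triplicate, mean ± SD.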
In general terms: Tetrazolium assays rely on reduction of a dye to a coloured formazan, in cell work by metabolically active cells.

Assay [2] addresses DNA polymerase I, thermostable (Thermus aquaticus, UniProt P19821). Description: Inhibition of Taq polymerase. The method, boiled down: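 Taq polymerase inhibition was monitored alongside the modified TRAP assay to detect interference with the amplification step. IC50 was the concentration giving 50% Taq polymerase inhibition.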
Assay [3] deals with Telomerase reverse transcriptase (Homo sapiens, UniProt O14746). Description: Inhibition of telomerase in human SGC7901 cells by TRAP assay. Type of assay: cell-based, SGC-7901. The method, boiled down:
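Modified TRAP assay using SGC-7901 cell extract as the telomerase source. IC50 taken from three experiments in triplicate, mean ± SD.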

The test system of assay [4] is A-431. Description: Cytotoxicity against human A431 cells after 48 hrs by MTT assay. It is filed as functional, cell-based. An outline of the steps:
as §1

In assay [5] the test system is SGC-7901. Description: Cytotoxicity against human SGC7901 cells after 48 hrs by MTT assay. Type of assay: functional, cell-based. The method, boiled down: as §1
For assay [6], the system named is SGC-7901. Description: Selectivity index, ratio of IC50 for Taq polymerase to IC50 for telomerase in human SGC7901 cells. It is filed as cell-based. The method, boiled down: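 Ratio of the concentration giving 50% Taq polymerase inhibition to the concentration giving 50% telomerase inhibition. Telomerase was measured by modified TRAP with SGC-7901 cell extract.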

Setting [7] is: Homo sapiens, PC-3, 48 h, read-out: IC50.
The mark [8] stands for this setting: Homo sapiens, A-431, 48 h, read-out: IC50.
Where [9] appears, read: Homo sapiens, SGC-7901, 48 h, read-out: IC50.

DNA polymerase I, thermostable, sequence (P19821 whole entry): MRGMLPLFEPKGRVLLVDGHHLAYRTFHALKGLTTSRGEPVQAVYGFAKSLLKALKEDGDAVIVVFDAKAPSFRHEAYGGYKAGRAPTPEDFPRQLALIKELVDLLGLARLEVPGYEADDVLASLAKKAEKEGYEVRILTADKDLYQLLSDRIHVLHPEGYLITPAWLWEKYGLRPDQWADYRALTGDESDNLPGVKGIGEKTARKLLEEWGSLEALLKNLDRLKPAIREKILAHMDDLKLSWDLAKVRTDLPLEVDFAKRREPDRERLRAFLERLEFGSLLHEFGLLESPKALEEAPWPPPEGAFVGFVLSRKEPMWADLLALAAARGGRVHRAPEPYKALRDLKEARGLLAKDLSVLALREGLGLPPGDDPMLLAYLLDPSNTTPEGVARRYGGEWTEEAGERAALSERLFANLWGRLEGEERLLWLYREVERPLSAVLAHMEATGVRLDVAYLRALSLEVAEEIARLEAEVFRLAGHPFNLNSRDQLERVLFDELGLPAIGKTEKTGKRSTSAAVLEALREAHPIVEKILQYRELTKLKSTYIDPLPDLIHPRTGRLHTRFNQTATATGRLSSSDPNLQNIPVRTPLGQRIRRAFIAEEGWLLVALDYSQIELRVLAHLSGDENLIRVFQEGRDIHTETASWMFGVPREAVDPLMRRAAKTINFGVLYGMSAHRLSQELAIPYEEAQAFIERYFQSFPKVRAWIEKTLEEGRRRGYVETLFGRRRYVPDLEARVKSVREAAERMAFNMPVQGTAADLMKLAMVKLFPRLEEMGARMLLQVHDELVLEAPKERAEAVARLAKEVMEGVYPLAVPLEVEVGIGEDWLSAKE
Telomerase reverse transcriptase, sequence (O14746 whole entry): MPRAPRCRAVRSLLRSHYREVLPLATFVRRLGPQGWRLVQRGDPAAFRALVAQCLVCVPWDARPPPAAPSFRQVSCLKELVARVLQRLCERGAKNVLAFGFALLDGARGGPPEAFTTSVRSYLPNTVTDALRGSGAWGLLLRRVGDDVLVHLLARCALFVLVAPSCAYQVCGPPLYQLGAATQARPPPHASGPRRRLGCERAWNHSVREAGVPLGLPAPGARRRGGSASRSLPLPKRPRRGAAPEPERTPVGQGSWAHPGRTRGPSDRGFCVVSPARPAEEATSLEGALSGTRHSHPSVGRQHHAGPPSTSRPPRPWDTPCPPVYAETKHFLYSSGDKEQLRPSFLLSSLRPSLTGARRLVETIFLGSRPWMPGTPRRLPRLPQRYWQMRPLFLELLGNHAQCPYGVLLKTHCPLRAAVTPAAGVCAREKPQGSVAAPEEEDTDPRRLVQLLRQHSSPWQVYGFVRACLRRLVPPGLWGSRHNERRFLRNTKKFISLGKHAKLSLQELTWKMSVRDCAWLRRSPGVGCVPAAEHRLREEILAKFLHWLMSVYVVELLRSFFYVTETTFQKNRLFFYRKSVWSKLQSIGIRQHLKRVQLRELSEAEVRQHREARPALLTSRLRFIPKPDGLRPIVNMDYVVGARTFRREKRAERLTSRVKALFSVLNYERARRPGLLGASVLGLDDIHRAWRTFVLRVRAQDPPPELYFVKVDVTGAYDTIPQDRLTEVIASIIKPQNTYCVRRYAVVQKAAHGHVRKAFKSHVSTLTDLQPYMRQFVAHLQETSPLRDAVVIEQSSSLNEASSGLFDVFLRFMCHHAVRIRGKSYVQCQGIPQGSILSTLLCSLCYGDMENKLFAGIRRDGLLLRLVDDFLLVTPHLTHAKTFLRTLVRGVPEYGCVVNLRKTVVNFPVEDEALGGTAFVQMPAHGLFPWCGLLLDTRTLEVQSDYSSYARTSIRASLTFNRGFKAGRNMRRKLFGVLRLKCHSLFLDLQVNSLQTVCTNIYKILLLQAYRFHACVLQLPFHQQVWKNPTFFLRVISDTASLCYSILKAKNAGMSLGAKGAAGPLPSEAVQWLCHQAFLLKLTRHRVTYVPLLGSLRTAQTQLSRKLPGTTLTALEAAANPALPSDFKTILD

For `CC(=O)N1N=C(c2cc3ccccc3oc2=O)CC1c1ccccc1Cl` (centres undefined), the concentration for half-maximal inhibition (IC50) in assay [1] (setting [7]) is 55.1 µg/mL (≈ 150 µM); in assay [2] (read-out: IC50) it was 16.8 µM; in assay [3] (read-out: IC50), 6.5 µM; in assay [4] (setting [8]) it was 50.6 µg/mL (≈ 138 µM); in assay [5] (setting [9]), 29.9 µg/mL (≈ 81.6 µM). In addition, in assay [6], the Selectivity Index worked out at 2.6.
`CC(=O)N1N=C(c2cc3ccccc3oc2=O)CC1c1ccc(Cl)cc1Cl` (centres undefined): the IC50 came out at 46.7 µg/mL (≈ 116 µM) in assay [1] (setting [7]); 20.7 µM in assay [2] (read-out: IC50); 9.6 µM in assay [3] (read-out: IC50); 68.7 µg/mL (≈ 171 µM) in assay [4] (setting [8]); 39.9 µg/mL (≈ 99.5 µM) in assay [5] (setting [9]). Also, the Selectivity Index in assay [6] was determined as 2.1.
For `CC(=O)N1N=C(c2cc3c(Br)cccc3oc2=O)CC1c1ccccc1` (centres undefined), the IC50 in assay [1] (setting [7]) came out at 58.1 µg/mL (≈ 141 µM); in assay [2] (read-out: IC50), 4 µM; in assay [3] (read-out: IC50), 1.8 µM; in assay [4] (setting [8]) it was 48.1 µg/mL (≈ 117 µM); in assay [5] (setting [9]) it was 28.9 µg/mL (≈ 70.3 µM). The Selectivity Index in assay [6] turned out to be 2.2.
For `CC[n+]1c(-c2ccccc2)c2cc(N)ccc2c2ccc(N)cc21` [HOMIDIUM BROMIDE], the concentration for half-maximal inhibition (IC50) in assay [3] (read-out: IC50) was determined as 2.5 µM.
Consider `CC(=O)N1N=C(c2cc3c(Br)cccc3oc2=O)CC1c1ccc(O)cc1` (centres undefined), for which the half-maximal inhibitory concentration (IC50) in assay [1] (setting [7]) was 38.8 µg/mL (≈ 90.7 µM); in assay [2] (read-out: IC50), 10 µM; in assay [3] (read-out: IC50), 4 µM; in assay [4] (setting [8]), 68.3 µg/mL (≈ 160 µM); in assay [5] (setting [9]), 22.3 µg/mL (≈ 52.3 µM). For the same compound, the Selectivity Index in assay [6] worked out at 2.5.
For the compound `CC(=O)N1N=C(c2cc3ccccc3oc2=O)CC1c1ccccc1` (centres undefined), the IC50 in assay [1] (setting [7]) was 40.2 µg/mL (≈ 121 µM); in assay [2] (read-out: IC50) it was 6 µM; in assay [3] (read-out: IC50), 2 µM; in assay [4] (setting [8]), 51.7 µg/mL (≈ 156 µM); in assay [5] (setting [9]), 2.69 µg/mL (≈ 8.09 µM). In assay [6], the Selectivity Index was determined as 3.
As for `O=c1[nH]cc(F)c(=O)[nH]1` [FLUOROURACIL], the figures for the IC50 in assay [1] (setting [7]) and in assay [4] (setting [8]) were 2.48 µg/mL (≈ 19.1 µM) and 2.17 µg/mL (≈ 16.7 µM), respectively.
`COc1ccc(C2CC(c3cc4ccccc4oc3=O)=NN2C(C)=O)cc1` (centres undefined): the half-inhibitory concentration (IC50) result in assay [1] (pc-3) is “Not Active”; in assay [2], “Not Active”; in assay [3] (read-out: IC50), 36.7 µM; in assay [4] (setting [8]), 68.7 µg/mL (≈ 190 µM); in assay [5] (setting [9]), 48.7 µg/mL (≈ 134 µM).
For the compound `CC(=O)N1N=C(c2cc3ccccc3oc2=O)CC1c1ccc(O)cc1` (centres undefined), the 50% inhibitory concentration (IC50) stood at 58.7 µg/mL (≈ 169 µM) in assay [1] (setting [7]); 58.5 µM in assay [2] (read-out: IC50); 29.1 µM in assay [3] (read-out: IC50); 73 µg/mL (≈ 209 µM) in assay [4] (setting [8]); 35.9 µg/mL (≈ 103 µM) in assay [5] (setting [9]). In addition, the Selectivity Index in assay [6] is 2.
On to `CC1=NN(C=O)C(c2ccccc2O)C1` (centres undefined), for which the concentration for half-maximal inhibition (IC50) in assay [1] (setting [7]) is 65.1 µg/mL (≈ 319 µM); in assay [2] it was “Not Active”; in assay [3] (sgc-7901), “Not Active”; in assay [4] (a-431) it was “Not Active”; in assay [5] (sgc-7901), “Not Active”.
As to `COc1ccc(/C=C/C(=O)c2cc3ccccc3oc2=O)cc1`, the IC50 entry in assay [1] (pc-3), in assay [2], in assay [3] (sgc-7901), in assay [4] (a-431) and in assay [5] (sgc-7901) was “Not Active” in each case.

One may read the IC50 as the concentration that inhibits the measured activity by half.
